What was measured:
Adenosine receptor A2a = Adenosine receptor A2a (Rattus norvegicus, UniProt P30543); assay: Displacement of [3H]-CGS- 21680 binding to Adenosine A2A receptor in rat striatal membranes; type: cell membranes, Membrane
Procedure, shortened: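 Adenosine deaminase (3 units/mL) present during preparation, 30 min preincubation at 30 °C and incubation. At least five competitor concentrations over 3 orders of magnitude.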

[1] = biological target: T1, Voltage-gated L-type calcium channel (Rattus norvegicus, UniProt P22002+Q02485+P27732); assay: Inhibition of [3H]isradipine binding to L-type [Ca2+] channel of rat brain membranes; type: cell membranes, Membrane
Procedure, shortened: (§1)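 Rat brain membranes (~100 μg protein) incubated 1 h at 25 °C with 0.1 nM [3H]isradipine and varying competitor in 50 mM Tris, pH 7.4. Nonspecific binding with 10 μM nitrendipine.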

[2] = biological target: Adenosine receptor A2a (Rattus norvegicus) (UniProt P30543); assay: Displacement of [3H]-CGS- 21680 from Adenosine A2A receptor in rat striatal membranes; type: cell membranes; conditions: Membrane, concentration not given here
Chain of Adenosine receptor A2a (Rattus norvegicus) (P30543 whole entry): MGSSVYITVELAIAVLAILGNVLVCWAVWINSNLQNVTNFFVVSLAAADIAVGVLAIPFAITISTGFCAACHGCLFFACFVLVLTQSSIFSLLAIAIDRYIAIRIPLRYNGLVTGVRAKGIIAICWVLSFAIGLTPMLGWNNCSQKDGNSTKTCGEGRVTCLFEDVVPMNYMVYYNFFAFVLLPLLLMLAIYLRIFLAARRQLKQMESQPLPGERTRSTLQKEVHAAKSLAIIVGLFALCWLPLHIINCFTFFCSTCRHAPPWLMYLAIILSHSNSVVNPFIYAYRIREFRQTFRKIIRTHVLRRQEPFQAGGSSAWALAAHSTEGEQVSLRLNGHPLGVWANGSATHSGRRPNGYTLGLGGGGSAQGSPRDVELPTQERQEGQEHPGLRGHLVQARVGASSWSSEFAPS
Procedure, shortened: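 Rat striatal membranes with [3H]CGS 21680. Adenosine deaminase (3 units/mL) present during preparation, 30 min preincubation at 30 °C and incubation. At least five competitor concentrations over 3 orders of magnitude.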

Adenosine receptor A3 [3] = biological target: T2, Adenosine receptor A3 (Rattus norvegicus, UniProt P28647); assay: Binding affinity against rat Adenosine A3 receptor from CHO cells; type: cell-based
T2 sequence (P28647 whole entry): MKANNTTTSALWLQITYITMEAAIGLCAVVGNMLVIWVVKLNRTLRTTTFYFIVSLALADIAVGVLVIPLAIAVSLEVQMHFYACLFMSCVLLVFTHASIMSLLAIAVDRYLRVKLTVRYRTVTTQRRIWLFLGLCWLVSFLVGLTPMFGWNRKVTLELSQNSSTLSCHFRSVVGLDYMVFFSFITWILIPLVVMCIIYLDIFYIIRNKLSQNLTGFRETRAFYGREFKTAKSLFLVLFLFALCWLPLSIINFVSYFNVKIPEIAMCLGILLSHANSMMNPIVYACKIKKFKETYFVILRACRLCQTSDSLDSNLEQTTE
Procedure, shortened: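 CHO cell membranes stably expressing cloned rat A3 receptor. Nonspecific binding defined with 100 μM R-PIA. Filtration assay. IC50 converted to Ki by Cheng–Prusoff.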

[4] = biological target: T3, Adenosine receptor A3 (Rattus norvegicus) (UniProt P28647); assay: Inhibition of adenylyl cyclase by A3 agonist IB-MECA(10e-6M) in CHO cell membranes expressing rat Adenosine A3 receptor; type: functional, cell-based
T3 sequence (whole entry): T2 sequence (P28647 whole entry)
Procedure, shortened: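 Membranes from CHO cells stably expressing rat A3 receptor. Stimulated with 1 μM forskolin and [α-32P]ATP. Test compounds at 10 μM against the stated IB-MECA concentration. Stop buffer contained [3H]cyclic AMP. Reported as percent inhibition; significance by t-test.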

[5] = biological target: T4, Equilibrative nucleoside transporter 1 (Rattus norvegicus, UniProt O54698); assay: Ability to displace radioligand from Na+ independent Adenosine transporter in rat
T4 sequence (O54698 whole entry): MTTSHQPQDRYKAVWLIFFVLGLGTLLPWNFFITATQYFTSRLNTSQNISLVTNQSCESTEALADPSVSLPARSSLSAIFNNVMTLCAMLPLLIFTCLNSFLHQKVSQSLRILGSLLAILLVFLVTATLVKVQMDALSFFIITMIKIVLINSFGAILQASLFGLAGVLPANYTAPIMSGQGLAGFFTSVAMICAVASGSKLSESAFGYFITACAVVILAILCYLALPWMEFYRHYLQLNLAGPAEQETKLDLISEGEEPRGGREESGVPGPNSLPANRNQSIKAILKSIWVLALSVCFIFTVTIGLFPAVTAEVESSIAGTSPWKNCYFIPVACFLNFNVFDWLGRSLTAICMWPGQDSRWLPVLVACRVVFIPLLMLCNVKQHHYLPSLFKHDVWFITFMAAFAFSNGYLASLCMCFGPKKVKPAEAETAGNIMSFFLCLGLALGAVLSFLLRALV
Procedure, shortened: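 Rat forebrain membranes incubated 30 min at 23 °C with 0.7 nM [3H]NBI and varying competitor concentrations in 50 mM Tris, pH 7.4. Ki or percent of specific binding displaced.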

[6] = biological target: T5, Adenosine receptor A1 (Rattus norvegicus) (UniProt P25099); assay: (§2) Displacement of [3H](R)-PIA binding to Adenosine A1 receptor in rat brain membranes; type: cell membranes; conditions: concentration not given here
T5 sequence (whole entry): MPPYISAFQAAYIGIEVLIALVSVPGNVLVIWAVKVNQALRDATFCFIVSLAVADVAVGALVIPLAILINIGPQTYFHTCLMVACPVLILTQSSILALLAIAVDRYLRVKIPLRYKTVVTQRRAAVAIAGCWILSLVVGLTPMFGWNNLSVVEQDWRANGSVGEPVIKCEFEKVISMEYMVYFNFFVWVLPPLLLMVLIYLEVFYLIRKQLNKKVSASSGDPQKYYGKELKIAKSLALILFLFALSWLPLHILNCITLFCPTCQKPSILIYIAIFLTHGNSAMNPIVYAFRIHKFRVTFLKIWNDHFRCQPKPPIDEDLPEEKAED
Procedure, shortened: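 Rat cerebral cortex membranes with [3H]-(R)-PIA. Adenosine deaminase (3 units/mL) present during membrane preparation, during a 30 min preincubation at 30 °C and during incubation. Competitor at ≥5 concentrations spanning 3 log units, DMSO ≤2%.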

Adenosine receptor A3 [7] = biological target: T6, Adenosine receptor A3 (Homo sapiens, UniProt P0DMS8); assay: Displacement of [125]AB-MECA binding to human Adenosine A3 receptor expressed in HEK cells; type: cell-based, HEK293
T6 sequence (P0DMS8 whole entry): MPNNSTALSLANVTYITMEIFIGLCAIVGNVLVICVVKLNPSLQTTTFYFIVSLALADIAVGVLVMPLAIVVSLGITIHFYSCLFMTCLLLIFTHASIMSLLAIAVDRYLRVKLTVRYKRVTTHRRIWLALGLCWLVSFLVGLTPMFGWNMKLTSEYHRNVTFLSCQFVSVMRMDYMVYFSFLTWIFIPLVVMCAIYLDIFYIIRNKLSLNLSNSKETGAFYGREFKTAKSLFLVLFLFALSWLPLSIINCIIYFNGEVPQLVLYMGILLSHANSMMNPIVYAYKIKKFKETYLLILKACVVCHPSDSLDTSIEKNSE

Adenosine receptor A1 = biological target: T7, Adenosine receptor A1 (Rattus norvegicus, UniProt P25099); assay: as §2; type: cell membranes
T7 sequence (P25099 whole entry): T5 sequence (whole entry)

[8] = biological target: T1, Voltage-gated L-type calcium channel; assay: Inhibition of [3H]-isradipine binding to L-type [Ca2+] channel of rat brain membranes; type: cell membranes, Membrane; procedure, shortened: as §1

Chain of Adenosine receptor A2a (P30543 whole entry): as the sequence (P30543 whole entry) above

Row | SMILES | Ki (Adenosine receptor A2a; read-out: Ki) [µM] | other results
1 | CCO/C(O)=C1\C(C)=NC(C)=C(C(=O)OC)C1C (stereo in doubt; 29) | 8.96 | 
2 | CCO/C(O)=C1\C(C)=NC(C)=C(C(=O)OC)C1CC (centres undefined) | 9.56 | 
3 | CCO/C(O)=C1\C(C)=NC(C)=C(C(=O)OC)C1CCc1ccccc1 (centres undefined) | 6.71 | 
4 | CCOC(=O)C1=C(c2ccccc2)N=C(C)/C(=C(\O)OCC)C1C (stereo in doubt; 30) | 28.4 | Inhibition [1]: < 10%
5 | CCOC(=O)C1=C(C)NC(C)=C(C(=O)OC)C1c1ccccc1 (centres undefined) | 2.74 | 
6 | CO/C(O)=C1/C(C)=NC(C)=C(C(=O)OCc2ccccc2)C1C (centres undefined) | 9.72 | 
7 | COCCO/C(O)=C1\C(C)=NC(C)=C(C(=O)OC)C1C (centres undefined) |  | inhibition [2]: 37%
8 | COC(=O)C1=C(C)NC(C)=C(C(=O)OCCN(C)Cc2ccccc2)C1c1cccc([N+](=O)[O-])c1 (centres undefined) [NICARDIPINE] |  | Ki (Adenosine receptor A3 [3]): 11 µM; inhibition [4]: 27.2%; Ki [5]: 5.36 µM
9 | CCO/C(O)=C1\C(C)=NC(C)=C(C(=O)OC)C1C (stereo in doubt; 1) | 46.1 | 
10 | CCO/C(O)=C1\C(C)=NC(C)=C(C(=O)OC)C1c1ccc([N+](=O)[O-])cc1 (centres undefined) | 35.6 | inhibition [6]: 37%
11 | CCOC(=O)C1=C(C)NC(C)=C(C(=O)OC)C1c1cccc([N+](=O)[O-])c1 (centres undefined) [NITRENDIPINE] | 23 | Ki (Adenosine receptor A3 [7]): 8.3 µM; Ki (Adenosine receptor A1): 8.96 µM
12 | CCOC(=O)C1=C(c2ccccc2)N=C(C)/C(=C(\O)OCC)C1C (stereo in doubt; 27) | 35.9 | Inhibition [1]: 17%
13 | CCOC(=O)C1=C(C)NC(C)=C(C(=O)OC)C1C#Cc1ccccc1 (centres undefined) |  | Inhibition [1]: 23%
14 | CCO/C(O)=C1\C(C)=NC(C)=C(C(=O)OC)C1c1ccc2c(c1)OCO2 (centres undefined) | 5.27 | Ki (Adenosine receptor A3 [7]): 4.58 µM; Ki (Adenosine receptor A1): 3.66 µM
15 | CCO/C(O)=C1/C(C)=NC(C)=C(C(=O)OCCSc2ccccc2)C1C (centres undefined) | 7.1 | 
16 | CCO/C(O)=C1\C(C)=NC(C)=C(C(=O)OC)C1c1ccc(OC)cc1 (centres undefined) | 12.7 | 
17 | CCOC(=O)C1=C(c2ccccc2)N=C(C)/C(=C(/O)OCC)C1/C=C/c1ccccc1 (centres undefined) | 4.77 | Inhibition [1]: < 10%
18 | CCOC(=O)C1=C(C)NC(C)=C(C(=O)OC)C1/C=C/c1ccccc1 (centres undefined) | 49.3 | Ki (Adenosine receptor A3 [3]): 12.1 µM; Ki (Adenosine receptor A3 [7]): 0.67 µM; Ki (Adenosine receptor A1): 16.1 µM; Ki [8]: 0.694 µM
19 | CCO/C(O)=C1\C(C)=NC(C)=C(C(=O)OC)C1c1ccccc1C(F)(F)F (centres undefined) | 20.7 | 
20 | CCCC1C(C(=O)OCC)=C(C)N=C(C)/C1=C(\O)OC (centres undefined) | 11.5 | 
21 | CCO/C(O)=C1\C(C)=NC(C)=C(C(=O)OC)C1CC(C)CCC=C(C)C (centres undefined) | 23.1 | 
22 | COC(=O)C1=C(C)NC(C)=C(C(=O)OCCCN2CCC(c3ccccc3)(c3ccccc3)CC2)[C@@H]1c1cccc([N+](=O)[O-])c1 [DEXNIGULDIPINE] |  | Ki (Adenosine receptor A2a): Not Active
23 | CCO/C(O)=C1\C(C)=NC(C)=C(C(=O)OC)C1c1ccc(O)c(OC)c1 (centres undefined) | 56.8 | 
24 | COc1ccc(C2C=CNC=C2)cc1 | 71 | 
25 | CCCCC1=C(C(=O)OCC)C(C)/C(=C(/O)OCC)C(C)=N1 (centres undefined) | 38 | 

— ChEMBL document CHEMBL1129250, “Interaction of 1,4-dihydropyridine and pyridine derivatives with adenosine receptors: selectivity for A3 receptors” (J Med Chem, 1996)
